Data reported in ChEMBL document CHEMBL1152808, “Novel adenosine-derived inhibitors of 70 kDa heat shock protein, discovered through structure-based design” (J Med Chem, 2009).
Active and inactive are the calls of the source. The rule behind the calls is not given here.

Columns and labels:
[1] = Displacement of fluorescein labeled N6-(6-amino)hexyl-ATP-5-FAM from HSP70 by fluorescence polarization assay
How it was run: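 Competitive FP binding: displacement of fluorescein-labelled ATP-based probe N6-(6-amino)hexyl-ATP-5-FAM (probe KD 0.4 µM) from HSP70 at 0.4 µM protein; IC50 from binding competition.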

[2] = Binding affinity to HSP70 by Biocore direct binding assay
How it was run: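 SPR direct binding: double His-tagged HSP70 construct immobilized on a Biacore sensor chip; KD determined from direct ligand binding.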

HCT-116 [3] = assay: Cytotoxicity against human HCT116 cells by SRB assay; assay type: functional
How it was run: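 HCT116 human colon tumour cells; growth inhibition measured by sulforhodamine B (SRB) staining; GI50 reported.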

HCT-116 [4] = assay: Inhibition of HSP70 in human HCT116 cells assessed as reduction of […] protein levels after 24 hrs by Western blot; assay type: cell-based
How it was run: (§1)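 HCT116 cells exposed to compound for 24 h at 0.05 or 0.1 µM or 2.5-40 µM. Raf-1, Her2 and HSP70 expression detected by Western blot. GAPDH served as loading control.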

HCT-116 [5] = assay: Inhibition of HSP70 in human HCT116 cells assessed as reduction of Raf1 protein levels after 24 hrs by Western blot; assay type: cell-based; how it was run: as §1
[6] = Binding affinity to HSP90 by fluorescence polarization assay

Structure (SMILES) | IC50 [1] [µM] | Kd [2] [µM] | GI50 (HCT-116 [3]) [µM] | Activity (HCT-116 [4]) | Activity (HCT-116 [5]) | IC50 [6] [µM]
Nc1ncnc2c1nc(N)n2[C@@H]1O[C@H](CO)[C@@H](O)[C@H]1O | 9.4 | 11 | 0.05 | inactive | inactive | > 400
Nc1ncnc2c1nc(NCc1ccc(Cl)c(Cl)c1)n2[C@@H]1O[C@H](CO)[C@@H](O)[C@H]1O | 9.1 |  | 26 |  |  | > 400
N#Cc1ccc(COC[C@H]2O[C@@H](n3c(NCc4ccc5ncccc5c4)nc4c(N)ncnc43)[C@H](O)[C@@H]2O)cc1 | 0.9 | 0.05 | > 80 |  |  | > 400
Nc1ncnc2c1nc(NCc1ccc(Cl)c(Cl)c1)n2[C@@H]1O[C@H](COCc2ccccc2)[C@@H](O)[C@H]1O | 2.4 |  | > 80 |  |  | > 400
COC[C@H]1O[C@@H](n2c(NCc3ccc(Cl)c(Cl)c3)nc3c(N)ncnc32)[C@H](O)[C@@H]1O | 3.2 |  | > 80 |  |  | > 400
Nc1ncnc2c1nc(NCc1ccc(Cl)c(Cl)c1)n2[C@@H]1O[C@H](COCc2cc(F)c(F)c(F)c2)[C@@H](O)[C@H]1O | 1.7 | 4.2 | 13 |  |  | > 400
Nc1ncnc2c1nc(NCc1ccc3ncccc3c1)n2[C@@H]1O[C@H](COCc2ccc(C(F)(F)F)cc2)[C@@H](O)[C@H]1O | 0.6 | 0.06 | 27 |  |  | > 400
Nc1ncnc2c1nc(NCc1ccccc1)n2[C@@H]1O[C@H](CO)[C@@H](O)[C@H]1O | 10 |  | > 80 |  |  | > 400
Nc1ncnc2c1nc(NCc1ccc3ncccc3c1)n2[C@@H]1O[C@H](CO)[C@@H](O)[C@H]1O | 2.9 |  | > 80 |  |  | > 400
N#Cc1ccc(COC[C@H]2O[C@@H](n3c(NCc4ccc(Cl)c(Cl)c4)nc4c(N)ncnc43)[C@H](O)[C@@H]2O)cc1 | 0.5 | 0.3 | 5 | Active | Active | > 400
Nc1ncnc2c1nc(NCc1ccc3ncccc3c1)n2[C@@H]1O[C@H](COCc2cc(F)c(F)c(F)c2)[C@@H](O)[C@H]1O | < 0.4 | 0.12 | 18 |  |  | > 400
CNc1nc2c(N)ncnc2n1[C@@H]1O[C@H](CO)[C@@H](O)[C@H]1O | 17 |  | 13 |  |  | > 400
Nc1ncnc2c1ncn2[C@@H]1O[C@H](CO)[C@@H](O)[C@H]1O [ADENOSINE] | 560 |  |  |  |  | > 400
Nc1ncnc2c1ncn2[C@@H]1O[C@H](COP(=O)(O)OP(=O)(O)O)[C@@H](O)[C@H]1O [ADENOSINE DIPHOSPHATE] | 0.5 | 0.5 |  |  |  | > 400
Nc1ncnc2c1ncn2[C@@H]1O[C@H](COP(=O)(O)OP(=O)(O)OP(=O)(O)O)[C@@H](O)[C@H]1O [ADENOSINE TRIPHOSPHATE] | 0.5 |  |  |  |  | > 400
N#Cc1ccc(COC[C@H]2O[C@@H](n3c(NCc4ccccc4)nc4c(N)ncnc43)[C@H](O)[C@@H]2O)cc1 | 1.3 | 0.2 | > 80 |  |  | > 400
Nc1ncnc2c1nc(NCc1ccc3c(c1)OCO3)n2[C@@H]1O[C@H](CO)[C@@H](O)[C@H]1O | 4.9 |  | > 80 |  |  | > 400
